Legend:
Assay type in all cases: functional
U-251 = test: Cytotoxicity against human U251 cells by SRB assay
Procedure, shortened: (§1)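 NCI 60 human tumor cell line panel, sulforhodamine B (SRB) protein-stain read-out. Compounds were first screened at a single dose of 10^-5 M, and selected compounds were then tested in a five-dose format. GI50 is the drug concentration giving a 50% reduction in net protein increase relative to control cells.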

MCF7 = test: Cytotoxicity against human MCF7 cells by SRB assay; procedure, shortened: as §1
[1] = Cytotoxicity against human HCT116 cells by SRB assay; conditions: HCT-116; procedure, shortened: as §1
[2] = Cytotoxicity against human SNB75 cells by SRB assay; conditions: SNB-75; procedure, shortened: as §1
[3] = Cytotoxicity against human SF539 cells by SRB assay; conditions: SF-539; procedure, shortened: as §1
[4] = Cytotoxicity against human RPMI8226 cells by SRB assay; conditions: RPMI-8226; procedure, shortened: as §1
[5] = Cytotoxicity against human UACC62 cells by SRB assay; conditions: UACC-62; procedure, shortened: as §1
SK-MEL-5 = test: Cytotoxicity against human SK-MEL-5 cells by SRB assay; procedure, shortened: as §1
[6] = Cytotoxicity against human SW620 cells by SRB assay; conditions: SW-620; procedure, shortened: as §1
SK-MEL-28 = test: Cytotoxicity against human SK-MEL-28 cells by SRB assay; procedure, shortened: as §1
K562 = test: Cytotoxicity against human K562 cells by SRB assay; procedure, shortened: as §1
[7] = Cytotoxicity against human SF268 cells by SRB assay; conditions: SF-268; procedure, shortened: as §1
KM12 = test: Cytotoxicity against human KM12 cells by SRB assay; procedure, shortened: as §1
[8] = Cytotoxicity against human Hs578T cells by SRB assay; conditions: Hs-578T; procedure, shortened: as §1
[9] = Cytotoxicity against human HOP62 cells by SRB assay; conditions: HOP-62; procedure, shortened: as §1
HT-29 = test: Cytotoxicity against human HT-29 cells by SRB assay; procedure, shortened: as §1
[10] = Cytotoxicity against human COLO205 cells by SRB assay; conditions: COLO 205; procedure, shortened: as §1
A549 = test: Cytotoxicity against human A549 cells by SRB assay; procedure, shortened: as §1
MDA-MB-435 = test: Cytotoxicity against human MDA-MB-435 cells by SRB assay; procedure, shortened: as §1
NCI/ADR-RES = test: Cytotoxicity against human NCI/ADR-RES cells by SRB assay; procedure, shortened: as §1
[11] = Cytotoxicity against human OVCAR4 cells by SRB assay; conditions: OVCAR-4; procedure, shortened: as §1
[12] = Cytotoxicity against human HCT15 cells by SRB assay; conditions: HCT-15; procedure, shortened: as §1
NCI-H522 = test: Cytotoxicity against human NCI-H522 cells by SRB assay; procedure, shortened: as §1
[13] = Cytotoxicity against human UO31 cells by SRB assay; conditions: UO-31; procedure, shortened: as §1
[14] = Cytotoxicity against human HCC2998 cells by SRB assay; conditions: HCC 2998; procedure, shortened: as §1
MDA-MB-231 = test: Cytotoxicity against human MDA-MB-231 cells by SRB assay; procedure, shortened: as §1
[15] = Cytotoxicity against human IGROV1 cells by SRB assay; conditions: IGROV-1
Procedure, shortened: (§2)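 NCI 60-cell-line panel using sulforhodamine B protein stain. Initial single-dose screen at 10^-5 M, then five-dose testing. GI50 is the drug concentration giving a 50% reduction in net protein increase relative to control cells.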

CAKI-1 = test: Cytotoxicity against human CAKI-1 cells by SRB assay; procedure, shortened: as §1
SR = test: Cytotoxicity against human SR cells by SRB assay; procedure, shortened: as §1
[16] = Cytotoxicity against human SKOV3 cells by SRB assay; conditions: SK-OV-3; procedure, shortened: as §1
CCRF-CEM = test: Cytotoxicity against human CCRF-CEM cells by SRB assay; procedure, shortened: as §1
[17] = Cytotoxicity against human HL-60(TB) cells by SRB assay; procedure, shortened: as §2
A498 = test: Cytotoxicity against human A498 cells by SRB assay; procedure, shortened: as §1
[18] = Cytotoxicity against human MOLT4 cells by SRB assay; conditions: MOLT-4; procedure, shortened: as §1
[19] = Cytotoxicity against human SNB19 cells by SRB assay; conditions: SNB-19; procedure, shortened: as §1
ACHN = test: Cytotoxicity against human ACHN cells by SRB assay; procedure, shortened: as §1
MDA-MB-468 = test: Cytotoxicity against human MDA-MB-468 cells by SRB assay; procedure, shortened: as §1
M14 = test: Cytotoxicity against human M14 cells by SRB assay; procedure, shortened: as §1
[20] = Cytotoxicity against human OVCAR3 cells by SRB assay; conditions: OVCAR-3; procedure, shortened: as §1
786-0 = test: Cytotoxicity against human 786-0 cells by SRB assay; procedure, shortened: as §1
[21] = Cytotoxicity against human SF295 cells by SRB assay; conditions: SF-295; procedure, shortened: as §1
[22] = Cytotoxicity against human LOXIMVI cells by SRB assay; conditions: LOX IMVI; procedure, shortened: as §2
[23] = Cytotoxicity against human HOP92 cells by SRB assay; conditions: HOP-92; procedure, shortened: as §1
SK-MEL-2 = test: Cytotoxicity against human SK-MEL-2 cells by SRB assay; procedure, shortened: as §1
NCI-H23 = test: Cytotoxicity against human NCI-H23 cells by SRB assay; procedure, shortened: as §1

COc1ccc(/C=C/c2cc(OC)cc(OC)c2/C=C(\C#N)c2ccc(OC)cc2)cc1
GI50 (U-251): 640 nM | GI50 (MCF7): 390 nM | GI50 [1]: 490 nM | GI50 [2]: 470 nM | GI50 [3]: 270 nM | GI50 [4]: 1160 nM | GI50 [5]: 700 nM | GI50 (SK-MEL-5): 2280 nM | GI50 [6]: 500 nM | GI50 (SK-MEL-28): 750 nM | GI50 (K562): 430 nM | GI50 [7]: 4710 nM | GI50 (KM12): 780 nM | GI50 [8]: 680 nM | GI50 [9]: 970 nM | GI50 (HT-29): 690 nM | GI50 [10]: 1240 nM | GI50 (A549): 910 nM | GI50 (MDA-MB-435): 240 nM | GI50 (NCI/ADR-RES): 650 nM | GI50 [11]: 500 nM | GI50 [12]: 650 nM | GI50 (NCI-H522): 240 nM | GI50 [13]: 810 nM | GI50 [14]: 2490 nM | GI50 (MDA-MB-231): 2780 nM | GI50 [15]: 2350 nM | GI50 (CAKI-1): 500 nM | GI50 (SR): 910 nM | GI50 [16]: 1350 nM | GI50 (CCRF-CEM): 750 nM | GI50 [17]: 1660 nM | GI50 (A498): 380 nM | GI50 [18]: 4380 nM | GI50 [19]: > 100000 nM | GI50 (ACHN): 830 nM | GI50 (MDA-MB-468): 1720 nM | GI50 (M14): 1380 nM | GI50 [20]: 630 nM | GI50 (786-0): 1720 nM | GI50 [21]: 360 nM

COc1ccc(/C=C(\C#N)c2cc(OC)c(OC)c(OC)c2)cc1
GI50 (U-251): 20 nM | GI50 (MCF7): < 10 nM | GI50 [1]: < 10 nM | GI50 [2]: < 10 nM | GI50 [3]: < 10 nM | GI50 [4]: 30 nM | GI50 [5]: < 10 nM | GI50 (SK-MEL-5): 10 nM | GI50 [6]: 10 nM | GI50 (K562): < 10 nM | GI50 [7]: 40 nM | GI50 [22]: 10 nM | GI50 (KM12): < 10 nM | GI50 [8]: < 10 nM | GI50 [9]: 30 nM | GI50 (HT-29): < 10 nM | GI50 [10]: 10 nM | GI50 (A549): 10 nM | GI50 (MDA-MB-435): < 10 nM | GI50 (NCI/ADR-RES): < 10 nM | GI50 [11]: 10 nM | GI50 [12]: < 10 nM | GI50 (NCI-H522): < 10 nM | GI50 [13]: < 10 nM | GI50 [14]: 40 nM | GI50 (MDA-MB-231): 30 nM | GI50 [23]: 20 nM | GI50 [15]: 20 nM | GI50 (SR): < 10 nM | GI50 [16]: < 10 nM | GI50 (CCRF-CEM): 30 nM | GI50 (SK-MEL-2): 80 nM | GI50 [17]: 20 nM | GI50 (A498): < 10 nM | GI50 [18]: 30 nM | GI50 [19]: 60 nM | GI50 (ACHN): 10 nM | GI50 (MDA-MB-468): 20 nM | GI50 (M14): 10 nM | GI50 [20]: < 10 nM | GI50 (NCI-H23): 50 nM | GI50 (786-0): 20 nM | GI50 [21]: < 10 nM

COc1ccc(/C=C\c2cc(OC)c(OC)c(OC)c2)cc1O [COMBRETASTATIN A4]
GI50 (U-251): 4 nM | GI50 [1]: 3 nM | GI50 [2]: 8 nM | GI50 [3]: 3 nM | GI50 [4]: 3 nM | GI50 [5]: 6 nM | GI50 (SK-MEL-5): 4 nM | GI50 [6]: 3 nM | GI50 (SK-MEL-28): 8 nM | GI50 (K562): 2 nM | GI50 [7]: 6 nM | GI50 [22]: 3 nM | GI50 (KM12): 5 nM | GI50 [9]: 3 nM | GI50 (HT-29): 100 nM | GI50 [10]: 100 nM | GI50 (A549): 16 nM | GI50 [11]: 14 nM | GI50 [12]: 4 nM | GI50 (NCI-H522): 2 nM | GI50 [13]: 19 nM | GI50 [14]: 63 nM | GI50 [23]: 3 nM | GI50 [15]: 15 nM | GI50 (CAKI-1): 26 nM | GI50 (SR): 3 nM | GI50 [16]: 59 nM | GI50 (CCRF-CEM): 3 nM | GI50 (SK-MEL-2): 4 nM | GI50 [17]: 2 nM | GI50 (A498): 6 nM | GI50 [18]: 3 nM | GI50 [19]: 4 nM | GI50 (ACHN): 6 nM | GI50 (M14): 3 nM | GI50 [20]: 2 nM | GI50 (NCI-H23): 3 nM | GI50 (786-0): 100 nM | GI50 [21]: 4 nM

Reference: ChEMBL document CHEMBL3739271, “Synthesis and evaluation of a series of resveratrol analogues as potent anti-cancer agents that target tubulin” (2015)
